Screens from PubChem.
This is a sample that favours compounds with a hit; in the whole collection about 3.6% have one here.
PAFAH1B3 inh = inhibitors of human PAFAH1B3 | Q15102 | recombinant PAFAH1B3, FP-rhodamine probe, fluorescence polarization | inhibition, % at 3.39 µM | 340,000 tested, 0.28% active | AID 492972;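 active = inhibition above the screen-wide average of all tested compounds plus 3 SD, cut at about 25% in these data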;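 note: 0% = enzyme with DMSO only and 100% = wells lacking PAFAH1B3 protein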
Target sequence (Q15102 whole entry, looked up): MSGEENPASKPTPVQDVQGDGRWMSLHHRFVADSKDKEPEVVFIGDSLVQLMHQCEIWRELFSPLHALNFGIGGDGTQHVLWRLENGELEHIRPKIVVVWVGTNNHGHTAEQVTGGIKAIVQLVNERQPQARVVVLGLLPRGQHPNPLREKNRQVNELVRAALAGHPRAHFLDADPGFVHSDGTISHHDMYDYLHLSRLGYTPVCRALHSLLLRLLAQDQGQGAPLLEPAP
IMP-1 inh-1 = inhibitors of Pseudomonas aeruginosa IMP-1 metallo-beta-lactamase | purified IMP-1, nitrocefin hydrolysis, epi-absorbance fluorescence | inhibition, % at 5.6 µM | 290,000 tested, 0.45% active;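 active = inhibition above the mean plus 3 SD of all compounds in the same screening run, cut at about 4.5% in these data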;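 note: 0% = IMP-1 with DMSO and 100% = DMSO wells lacking enzyme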
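System: Purified IMP-1 | Read-out basis: Percent enzyme inhibition | Controls: IMP-1 with DMSO as 0%, enzyme-free DMSO as 100% | Replicates: One well per compound | Doses: 5.6 µM nominal single concentration | Detection: Epi-absorbance fluorescence, 480 nm excitation, 530 nm emission | Incubation: 25 °C, 15 min preincubation, 25 min reaction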
pPAFAH inh = pPAFAH (human) enzyme inhibition; recombinant pPAFAH, FP-rhodamine probe fluorescence polarization; inhibition, % at 3.39 µM; 330,000 tested, 1.5% active;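 active = inhibition above the mean inhibition across the screen plus 3 SD, cut at about 25% in these data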;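 note: inhibitors block binding of the rhodamine activity-based probe so polarization drops; 0% = enzyme with DMSO and 100% = wells lacking pPAFAH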
VIM-2 inh = blocks Pseudomonas aeruginosa VIM-2 metallo-beta-lactamase; 290,000 tested, 0.89% active; purified VIM-2, nitrocefin hydrolysis, epi-absorbance fluorescence; inhibition, % at 5.6 µM;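 active = inhibition above the mean of all tested compounds plus 3 SD, cutoff set per screening run, cut at about 7.5% in these data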;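 note: red hydrolysis product quenches plate fluorescence so inhibitors raise well fluorescence; 0% = enzyme with DMSO and 100% = DMSO without enzyme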
PAFAH2 inh = PAFAH2 (human) inhibition. AID 492956. 340,000 tested, 0.99% active. recombinant PAFAH2, FP-rhodamine activity probe, fluorescence polarization. inhibition, % at 3.39 µM. Q99487;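 active = inhibition above the mean over all tested compounds plus 3 SD, cut at about 30% in these data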;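 note: inhibitors block probe labeling of enzyme so polarization drops; 0% = enzyme with DMSO and 100% = wells lacking PAFAH2 protein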
PAFAH1B2 inh = inhibitors of human PAFAH1B2 | P68402 | recombinant PAFAH1B2, FP-rhodamine activity probe, fluorescence polarization | inhibition, % at 3.39 µM | 340,000 tested, 1.2% active;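 active = inhibition above the mean of all tested compounds plus 3 SD, cut at about 24% in these data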;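 note: 0% = enzyme with DMSO and 100% = wells lacking PAFAH1B2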
Target sequence (P68402 whole entry, looked up): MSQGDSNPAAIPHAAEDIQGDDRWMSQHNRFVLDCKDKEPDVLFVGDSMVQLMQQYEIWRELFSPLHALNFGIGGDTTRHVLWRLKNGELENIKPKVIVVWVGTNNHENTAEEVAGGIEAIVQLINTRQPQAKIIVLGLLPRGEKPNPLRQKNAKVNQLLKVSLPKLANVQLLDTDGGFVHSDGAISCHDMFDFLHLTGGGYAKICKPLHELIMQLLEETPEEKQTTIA
IMP-1 inh-2 = selectivity counter-screen for VIM-2 inhibitors: IMP-1 metallo-beta-lactamase inhibitors; shares compounds with VIM-2 inh; purified IMP-1, nitrocefin hydrolysis, epi-absorbance fluorescence; AID 1856; inhibition, % at 5.6 µM; 1,300 tested, under 10 active; call rule not given here;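 note: 0% = enzyme with vehicle and 100% = vehicle without enzyme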
VIM-2 FRET inh = inhibits VIM-2 in FRET assay to exclude epi-absorbance artifacts. shares compounds with VIM-2 inh. purified VIM-2, CCF2 FRET substrate hydrolysis. inhibition, % at 5.6 µM. 1,300 tested, 23% active;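 active = inhibition above the mean of all tested compounds plus 3 SD, cut at about 19% in these data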;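 note: 0% = VIM-2 plus DMSO and 100% = no enzyme wells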
TEM-1 inh = TEM-1 inhibition, counter-screen for VIM-2 inhibitors. inhibition, % at 5.6 µM. shares compounds with VIM-2 inh. AID 1866. Purified TEM-1, nitrocefin hydrolysis, epi-absorbance fluorescence. 1,300 tested, 3% active;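 active = inhibition above that campaign's mean inhibition plus 3 SD, cut at about 0.46% in these data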;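 note: 0% = TEM-1 with DMSO and 100% = TEM-1 with 100 µM potassium clavulanate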
Target sequence (P62593 whole entry, looked up): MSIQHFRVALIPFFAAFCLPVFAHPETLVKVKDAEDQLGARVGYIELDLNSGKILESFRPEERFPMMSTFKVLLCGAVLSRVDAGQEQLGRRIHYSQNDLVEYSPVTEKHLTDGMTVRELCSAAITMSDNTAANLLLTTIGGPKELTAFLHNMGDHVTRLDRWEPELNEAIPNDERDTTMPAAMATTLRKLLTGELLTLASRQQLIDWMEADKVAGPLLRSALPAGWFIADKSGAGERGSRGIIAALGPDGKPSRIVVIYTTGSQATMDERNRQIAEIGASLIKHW
VIM-2 confirm 2 = confirmation of P. aeruginosa VIM-2 metallo-beta-lactamase inhibitors; shares compounds with VIM-2 inh; purified VIM-2, nitrocefin hydrolysis, epi-absorbance; inhibition, % at 5.6 µM; 1,300 tested, 96% active; AID 2187;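 active = inhibition of the VIM-2 beta-lactamase enzyme above about 11% from the earlier first-round screen, limit read from the data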;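 note: 0% = VIM-2 with DMSO and 100% = buffer wells without enzyme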
* hit, by the source's call; · = not tested or not shown.

SMILES	PAFAH1B3 inh	IMP-1 inh-1	pPAFAH inh	VIM-2 inh	PAFAH2 inh	PAFAH1B2 inh	IMP-1 inh-2	VIM-2 FRET inh	TEM-1 inh	VIM-2 confirm 2
O=C(CCN1CCN(S(=O)(=O)c2ccc(Cl)cc2)CC1)Nc1ccccc1F	-4.2	-1.2	0.5	-1.5	2.6	23.1	·	·	·	·
COc1cc(C(=O)OCC(=O)N2CCC(C)CC2)cc2c1OCCO2	6.0	·	3.5	·	12.4	8.6	·	·	·	·
Cn1c2ccccc2c(=O)c2ccc(C#CC3(N)CCCCC3)cc21	5.0	-2.8	-2.4	27.6*	5.0	1.9	-2.5	-0.5	-10.0	39.2*
CC(=O)NC(=S)NNC(=O)C(c1ccccc1)c1ccccc1	-2.9	-1.7	3.1	-0.2	5.8	6.6	·	·	·	·
CCCn1c(=N)c(S(=O)(=O)c2ccc(F)cc2)cc2c(=O)n3cccc(C)c3nc21	-3.9	-1.4	-1.9	12.7*	7.1	-2.8	-0.9	-4.3	2.9*	27.1*
COc1cc(OC)cc(-c2c(-c3cccs3)c3cc(-c4cnc(OC)nc4)ccc3n2C)c1	8.0	·	8.1	·	9.9	4.9	·	·	·	·
CCC(=O)Nc1sc2c(c1C(N)=O)CCC2	-6.3	-3.8	-0.1	0.1	-3.7	9.0	·	·	·	·
COc1cc(NC(=O)c2ccc(CNc3c(N4CCOCC4)c(=O)c3=O)cc2)cc(OC)c1	-4.0	-3.5	-2.3	-3.0	3.1	-1.8	·	·	·	·
Cc1nc(N2CCCC2)c2ccsc2n1	4.2	3.3	-0.2	13.8*	-1.6	-2.7	-2.2	1.2	-0.3	14.8*
Cc1c(OCC(=O)N2CCC(C(N)=O)CC2)ccc2c3c(c(=O)oc12)CCCC3	9.3	-0.9	-0.3	12.4*	8.0	3.9	-3.0	-2.8	-14.7	18.6*
Cn1c2ccccc2c2nnc(SCCN3CCOCC3)nc21	11.5	-2.1	·	17.1*	-8.6	5.5	-3.1	0.4	-9.3	23.0*
CC(C)c1ccccc1NC(=O)COC(=O)c1cc([N+](=O)[O-])ccc1N1CCOCC1	10.7	·	4.7	·	-0.2	-3.0	·	·	·	·
CCOc1ccccc1CNc1nc2ccccc2n1C	12.2	-4.7	3.5	-0.8	-13.5	2.5	·	·	·	·
C/C(Cl)=C/Cn1c(NCCCn2ccnc2)nc2c1c(=O)[nH]c(=O)n2C	8.3	-2.5	-1.0	21.6*	-3.6	3.8	-3.6	-6.0	-4.5	44.5*
O=C(Nc1cccc(F)c1)C1CCCN(S(=O)(=O)c2cccc3cccnc23)C1 (configuration not stated)	3.8	-1.6	2.9	-3.0	-10.1	3.3	·	·	·	·
c1ccc2c(c1)oc1c(NCCCn3ccnc3)ncnc12	4.1	-0.8	-2.1	56.0*	-1.1	0.4	-4.0	-6.5	-6.8	60.4*
COc1ccc2c(c1)[C@H]1[C@H](CO2)[C@H](c2ccccc2)[C@]2(C)C(=O)N[C@@H](C)C(=O)N12	·	·	5.1	·	·	·	·	·	·	·
O=C(O)COc1ccccc1-c1ccccc1	1.1	-2.9	-1.0	-3.0	2.5	15.5	·	·	·	·
O=c1[nH]c(SCc2n[nH]c(=S)n2-c2ccccc2)nc2ccccc12	-1.1	-3.0	1.7	28.0*	4.2	0.7	-0.8	55.1*	-0.3	40.2*
O=C(CSc1ncn[nH]1)N1N=C(c2ccc(Cl)cc2)CC1c1ccco1 (configuration not stated)	-0.9	-0.5	8.7	13.0*	2.2	3.8	-3.0	30.5*	-6.3	16.6*
O=C(CCn1cnc2ccccc21)N=Nc1c(O)[nH]c2ccccc12	8.6	-4.0	7.0	35.9*	-0.9	0.3	-4.6	-8.2	-6.6	53.5*
Cc1c(C(=O)O)sc(S(=O)(=O)N2CCN(C(=O)CCc3ccccc3)CC2)c1C(=O)O	2.0	·	·	·	7.0	3.9	·	·	·	·
C=C(C)Cc1c(C)c(C#N)c2nc3ccccc3n2c1NCCCN(C)C	·	0.9	-3.8	29.3*	·	·	-2.8	0.0	-6.4	45.1*
COc1ccc(Cl)cc1NC(=O)CN(C)C(=O)c1cc2c(s1)CCCC2	-1.1	·	·	·	0.7	0.7	·	·	·	·
Cc1c(OCC(=O)NCc2cccnc2)ccc2c3c(c(=O)oc12)CCCC3	3.3	-3.1	3.2	16.8*	4.4	5.2	-2.6	-5.2	-16.2	25.9*
SMILES	PAFAH1B3 inh	IMP-1 inh-1	pPAFAH inh	VIM-2 inh	PAFAH2 inh	PAFAH1B2 inh	IMP-1 inh-2	VIM-2 FRET inh	TEM-1 inh	VIM-2 confirm 2
Cn1c(=O)c2c(nc(Oc3ccc4ccccc4c3)n2C)n(C)c1=O	6.7	-2.9	1.3	-2.0	1.2	2.9	·	·	·	·
COC(=O)c1ccc(-c2nn(C)c(=O)c3ccccc23)cc1	8.1	-3.0	1.1	-1.1	11.1	-5.3	·	·	·	·
Cc1cc(C)c2c(N)c3ccccc3nc2n1	7.2	-2.8	-5.6	16.2*	-0.7	3.7	-3.5	-6.9	-5.5	33.2*
CCC(C(=O)NCc1ccco1)n1nc(C)n2c(cc3occc32)c1=O (configuration not stated)	3.1	-0.5	5.6	0.7	0.6	2.6	·	·	·	·
CCn1c2ccccc2c2nnc(SCc3ccccc3)nc21	3.4	-1.6	4.0	-2.5	5.3	-1.5	·	·	·	·
Cc1c(OCC(=O)N2CCC(C(N)=O)CC2)ccc2c1oc(=O)c1ccccc12	9.9	-3.8	2.0	23.1*	-1.4	6.4	-3.6	-0.7	-12.4	31.5*
CCCCn1c2ccc(C)cc2c2nnc(SCCN3CCCCC3)nc21	0.7	-2.6	·	21.6*	-5.1	2.7	-2.7	8.3	-8.0	32.9*
Fc1cccc(Nc2c3c(nc4ccccc24)CCC3)c1	9.4	-2.0	6.2	4.4	4.3	1.8	·	·	·	·
COCCN=c1scc(-c2ccc3c(c2)NC(=O)CO3)n1/N=C(\C)c1ccc(O)cc1	-2.2	-2.3	11.8	-4.7	1.7	2.3	·	·	·	·
CCOc1ccc(OCCC(=O)OCC(=O)NC2CC2)cc1	5.8	·	10.7	·	-0.6	1.9	·	·	·	·
